The source made the active and inactive calls.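 The calls were made as follows: active = fitted curve reaches 10% of the positive control caspase activation at or below the top valid tested dose; inactive = signal shifts the opposite way, plus the rest.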
Legend:
[1] = caspase activation in unprimed MEWO cells, dose response, counter-screen for Bcl2-A1 inhibitor project, cell-based, human MEWO, caspase luminescence, dry powder, set 3 (AID 504346); details: MEWO unprimed cells, caspase-Glo luminescence, 3 h; at 35 µM (top of the series)
How it was run: (§1)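 Test system: unprimed human MEWO cells engineered to express A1 / Input: 2500 cells/well / Buffer or medium: RPMI-1640 plus 10% FBS / Dosing: compound delivered to cells by pin transfer / Timing: 3 h compound at 37 °C, 1 h reagent at RT / Technique: CaspaseGlo luminescence / Evaluation: caspase activation level per well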

[2] = test system: MEWO unprimed cells, caspase-Glo luminescence, 3 h; experiment: as above
How it was run: as §1

| SMILES | caspase activation [1] | AC10 [2] |
| --- | --- | --- |
| Cn1c(=O)c([N+](=O)[O-])c(Cl)c2ccccc21 | 8.42% (inactive) |  |
| O=C(COc1ccc(Cl)cc1Cl)NNc1nc(N2CCOCC2)nc(N2CCOCC2)n1 | -0.692% (inactive) |  |
| CCn1c(=O)c(Sc2ccc(C)cc2)c(Sc2ccc(C)cc2)c2ccccc21 | 1.36% (inactive) |  |
| Cc1ccc(Sc2c(Sc3ccc(C)cc3)c3ccccc3n(Cc3ccccc3)c2=O)cc1 | 0.136% (inactive) |  |
| Cc1ccc(Sc2c(Sc3ccc(C)cc3)c3ccccc3n(C)c2=O)cc1 | 0.838% (inactive) |  |
| COc1c([N+](=O)[O-])c(=O)n(C)c2ccccc12 | -0.158% (inactive) |  |
| Cc1ccc(S(=O)(=O)c2c([N+](=O)[O-])c(=O)n(C)c3ccccc23)cc1 | 2.24% (inactive) |  |
| COc1nc2ccccc2c(Cl)c1[N+](=O)[O-] | 0.103% (inactive) |  |
| COc1ccc(N2CCN(c3nc(NCCc4ccc(OC)c(OC)c4)nc(N4CCOCC4)n3)CC2)cc1 | -0.115% (inactive) |  |
| Cc1ccc(Sc2c([N+](=O)[O-])c(=O)n(Cc3ccccc3)c3ccccc23)cc1 | 0.173% (inactive) |  |
| O=c1[nH]c2ccccc2c(O)c1[N+](=O)[O-] | -0.15% (inactive) |  |
| COc1ccc(CCNc2nc(N3CCOCC3)nc(N3CCOCC3)n2)cc1OC | 0.746% (inactive) |  |
| COc1nc2ccccc2c(Sc2ccc(C)cc2)c1[N+](=O)[O-] | 0.891% (inactive) |  |
| COCCn1c(=O)c([N+](=O)[O-])c(Sc2ccc(C)cc2)c2ccccc21 | 1.99% (inactive) |  |
| O=c1[nH]c2ccccc2c(Cl)c1[N+](=O)[O-] |  | > 35 µM (inactive) |
| COCCn1c(=O)c(Sc2ccc(C)cc2)c(Sc2ccc(C)cc2)c2ccccc21 | 1.05% (inactive) |  |
| CCn1c(=O)c([N+](=O)[O-])c(Cl)c2ccccc21 | 5.44% (inactive) |  |
| CC1(C)CCC(c2ccc(Cl)cc2)=C(CN2CCN(c3ccc(C(=O)NS(=O)(=O)c4ccc(N[C@H](CCN5CCOCC5)CSc5ccccc5)c(S(=O)(=O)C(F)(F)F)c4)cc3)CC2)C1 |  | 3.09 µM |
| COc1ccc(CCNc2nc(N3CCCC3)nc(N3CCCC3)n2)cc1OC | 0.039% (inactive) |  |
| Cc1ccc(Sc2c([N+](=O)[O-])c(=O)n(C)c3ccccc23)cc1 | 1.27% (inactive) |  |
| C/C(=N\Nc1nc(N2CCCCC2)nc(N2CCCCC2)n1)c1ccc(F)cc1 | -0.441% (inactive) |  |
| Cn1c(=O)c([N+](=O)[O-])c(S(C)(=O)=O)c2ccccc21 |  | > 35 µM (inactive) |
| Cn1c(=O)c([N+](=O)[O-])c(Sc2ccccn2)c2ccccc21 | 3.69% (inactive) |  |
| COCCn1c(=O)c([N+](=O)[O-])c(Cl)c2ccccc21 |  | > 35 µM (inactive) |
| Cn1c(=O)c(Sc2ccccn2)c(Sc2ccccn2)c2ccccc21 | -0.272% (inactive) |  |
| CCn1c(=O)c([N+](=O)[O-])c(Sc2ccc(C)cc2)c2ccccc21 | 2.11% (inactive) |  |
| O=c1c([N+](=O)[O-])c(Cl)c2ccccc2n1Cc1ccccc1 |  | 33.6 µM |

Source: PubChem BioAssay AID504346 (Broad Institute, 2011)
